# Screens: PubChem BioAssay, several laboratories
# Shown are actives, neighbours in structure and some others; about 2.8% of the full set was active somewhere.
# NPY Y1 blocker: NPY-Y1 receptor antagonists, primary screen, cell-based; hit rate 1% among 200,000; HEK293-CNG Y1 cells, membrane potential fluorescence; NPY at EC95, then isoproterenol; inhibition, % at 3.6 µM; Neuropeptide Y receptor type 1 (Homo sapiens), P25929;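 active means inhibition above the campaign mean inhibition of all tested compounds plus 3 SD, cut at about 20% in these data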;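 further: 0% = DMSO wells given NPY plus isoproterenol and 100% = isoproterenol alone without NPY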
# Target sequence (P25929 whole entry, looked up): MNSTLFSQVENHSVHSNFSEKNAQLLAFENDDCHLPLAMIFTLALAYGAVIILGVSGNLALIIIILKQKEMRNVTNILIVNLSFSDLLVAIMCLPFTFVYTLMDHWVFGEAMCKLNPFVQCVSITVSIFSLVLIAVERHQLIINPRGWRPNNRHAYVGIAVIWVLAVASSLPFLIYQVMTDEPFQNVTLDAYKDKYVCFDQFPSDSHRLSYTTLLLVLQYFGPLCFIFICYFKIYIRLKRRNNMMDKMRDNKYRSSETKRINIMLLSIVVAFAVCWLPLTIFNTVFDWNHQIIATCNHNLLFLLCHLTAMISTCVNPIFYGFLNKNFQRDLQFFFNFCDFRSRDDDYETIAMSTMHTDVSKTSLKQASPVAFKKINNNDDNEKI
#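 Test system – HEK293 Y1/CNG channel cell line · Also added – NPY agonist 25 nM, then isoproterenol 1 µM plus Ro 20-1724 25 µM · Compound dosing – one concentration, 3.6 µM, in 0.4% DMSO · Schedule – compound incubation 1 h at room temperature, readout 45 min post-stimulation · Technique – fluorescence, membrane potential probe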
# NPY-Y2 PAM-ag: NPY-Y2 potentiators or agonists, primary screen, cell-based; Neuropeptide Y receptor type 2 (Homo sapiens), P49146; cells expressing NPY-Y2, potentiator/agonist read-out; activation, % at 3.6 µM; hit rate 0.45% among 220,000; AID 1359, 2008; in the data active means activation above about 27%;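 further: cells stimulated with NPY near EC25 plus isoproterenol at EC100; 0% = vehicle plus submaximal agonist and 100% = vehicle plus saturating agonist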
# Target sequence (P49146 whole entry, looked up): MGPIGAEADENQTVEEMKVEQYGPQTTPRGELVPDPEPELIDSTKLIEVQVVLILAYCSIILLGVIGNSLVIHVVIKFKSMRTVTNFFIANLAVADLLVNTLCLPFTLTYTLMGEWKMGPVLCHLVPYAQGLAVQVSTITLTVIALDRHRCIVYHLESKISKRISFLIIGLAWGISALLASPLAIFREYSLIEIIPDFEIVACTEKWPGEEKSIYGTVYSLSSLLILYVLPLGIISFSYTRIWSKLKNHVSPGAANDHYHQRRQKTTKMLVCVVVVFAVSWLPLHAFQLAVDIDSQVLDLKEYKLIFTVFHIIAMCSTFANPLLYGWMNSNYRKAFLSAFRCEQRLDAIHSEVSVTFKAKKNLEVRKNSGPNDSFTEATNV
# NPY Y2 blocker: NPY-Y2 receptor antagonists, primary screen, cell-based; NPY-Y2 expressing cells, antagonist mode; hit rate 0.99% among 140,000; inhibition, % at 2.7 µM; AID 793, 2007; Neuropeptide Y receptor type 2 (Homo sapiens), P49146; in the data active means inhibition above about 17%;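 further: 0% = vehicle with agonist challenge and 100% = reference antagonist with challenge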
# Measles CPE: compounds protecting cells from measles virus cytopathic effect, primary screen, measles RdRp inhibitor project, single point, MLSMR library, absorbance | Measles virus-infected cells, CPE protection | protection (pct of control), % at 4 µM | hit rate 1.5% among 140,000; in the data active means protection mostly above about 24%, no sharp cut-off; inactive means mostly below about 26%
# Rad51 HR inh: human RAD51 strand exchange inhibitors, primary screen, biochemical, fluorescence | DNA repair protein RAD51 homolog 1 (Homo sapiens), Q06609 | hRad51 DNA strand exchange, fluorescence dequenching | inhibition, % at 10 µM | hit rate 0.085% among 200,000 | AID 1385, 2008;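 active means inhibition above 40% at the single screening dose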;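 further: 0% = DMSO control wells and 100% = blanks with heterologous ssDNA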
#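 Test system: preformed human Rad51 ssDNA filaments. Compound dosing: single dose, 10 µM final compound. Incubation: filaments 15 min 37 °C, then compound 30 min. Technique: FRET fluorescence dequenching, excitation 485 nm, emission 520 nm. Read-out basis: percent inhibition from fluorescence, normalised to plate control and blank means. Benchmarks: plate controls and plate blanks.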
# NPY1 pot ag: NPY-Y1 receptor potentiators or agonists, primary screen, cell-based; AID 1304, 2008; activation, % at 3.6 µM; NPY-Y1 expressing cells, potentiator/agonist activation; hit rate 0.37% among 220,000; Neuropeptide Y receptor type 1 (Homo sapiens), P25929; in the data active means activation above about 33%, passing the limit was not always enough;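 further: cells stimulated with NPY at EC10 then isoproterenol at EC100; 0% = low agonist plus stimulus and 100% = saturating agonist plus stimulus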
# NPY-Y2 pot conf: NPY-Y2 potentiators or agonists, confirmation, cell-based; shares compounds with NPY-Y2 PAM-ag; AID 1539, 2009; hit rate 20% among 450; cell-based NPY-Y2 potentiator/agonist assay; activation, % at 3.6 µM; in the data active means activation above about 33%
# NPY-Y1 counter: NPY-Y1 potentiators or agonists, counter-screen for NPY-Y2 potentiator project, cell-based, fluorescence | AID 1651, 2009 | shares compounds with NPY-Y2 PAM-ag | Y1 HEK293-CNG cells, membrane potential fluorescence | activation, % at 3.6 µM | hit rate 20% among 450; in the data active means activation above about 45%;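 further: cells stimulated with submaximal NPY then isoproterenol with phosphodiesterase inhibitor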
# NPY-Y1 agonist 2: NPY-Y1 direct agonists, selectivity assay for NPY-Y2 potentiator project, cell-based, fluorescence; shares compounds with NPY-Y2 PAM-ag; HEK293 Y1-CNGC, membrane potential fluorescence, agonism; activation, % at 3.6 µM; hit rate 37% among 450;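 active means activation above the mean of DMSO-only control wells plus 3 SD, cut at about 18% in these data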;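 further: cells stimulated with 1 µM isoproterenol plus the PDE inhibitor Ro 20-1724; 0% = isoproterenol with DMSO and no NPY and 100% = 40 nM NPY; Y1 agonists lower the membrane potential dye signal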
# CNGC inh: CNGC cAMP sensor activity inhibitors, counter-screen for NPY-Y2 potentiator project, cell-based, HEK293-CNG parental, membrane potential fluorescence; shares compounds with NPY-Y2 PAM-ag; isoproterenol cAMP; inhibition, % at 3.6 µM; hit rate 32% among 450;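 active means inhibition above the control-well mean plus 3 SD of those wells, cut at about 22% in these data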;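 further: 0% = DMSO with isoproterenol and 100% = DMSO without isoproterenol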
# Y2 agonist ctr: NPY-Y2 direct agonists, counter-screen for NPY-Y2 potentiator project, cell-based, fluorescence | hit rate 56% among 450 | activation, % at 3.6 µM | shares compounds with NPY-Y2 PAM-ag | HEK293 Y2/CNGC cells, membrane potential fluorescence, agonist mode;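 active means activation above the mean of solvent-only control wells plus 3 SD, cut at about 10% in these data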;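 further: cells stimulated by isoproterenol with no NPY added so direct agonism is tested; 0% = DMSO with isoproterenol alone and 100% = NPY at EC100 plus isoproterenol; agonism lowers probe fluorescence through less cAMP and CNG channel opening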
# * hit, by the source's call; . = no result shown.
SMILES,NPY Y1 blocker,NPY-Y2 PAM-ag,NPY Y2 blocker,Measles CPE,Rad51 HR inh,NPY1 pot ag,NPY-Y2 pot conf,NPY-Y1 counter,NPY-Y1 agonist 2,CNGC inh,Y2 agonist ctr
O=C(CCl)N=c1sccn1Cc1cccc2ccccc12,-1.6,26.8*,.,.,-8.0,8.2,-3.8,-8.0,-10.9,14.0,3.2
Cn1c(=O)c([N+](=O)[O-])c(NCc2ccc3c(c2)OCO3)c2ccccc21,.,98.7*,.,.,-1.6,3.3,-15.3,-29.0,-23.8,-8.6,-10.0
NC(=O)c1c(NC(=O)CSc2nnc(-c3ccco3)n2-c2ccccc2)sc2c1CCC2,-1.8,16.1,1.7,10.9,-4.2,32.5,.,.,.,.,.
C=C(C)CN(CC)C(=O)CC1C(=O)NCCN1CC(C)(C)C (centres undefined),.,51.1*,.,.,8.9,16.9,1.3,10.7,-0.5,1.8,6.4
Cc1cccc(OCCC(=O)Nc2ccc(C)c(S(=O)(=O)N3CCCCC3)c2)c1,7.1,5.4,5.0,18.6,5.4,10.3,.,.,.,.,.
CC(SC(=S)N1CCCC1)C(=O)O (centres undefined),0.0,36.7*,.,.,17.4,19.8,-2.9,-6.9,-0.5,2.3,12.5*
O=C(c1ccc(COc2ccc(Cl)cc2)o1)N1CCN(Cc2ccc3c(c2)OCO3)CC1,9.2,-34.8,6.8,9.9,2.4,-31.3,.,.,.,.,.
O=C(O)CSc1c[nH]c2ccccc12,12.6,-14.1,10.2,17.2,-5.9,-7.5,.,.,.,.,.
COc1cc(/C=C/C(=O)OCC(=O)N2CC3(C)CC2CC(C)(C)C3)ccc1O (centres undefined),9.0,4.0,-0.3,3.7,.,-19.1,.,.,.,.,.
C/C(=N\Nc1ccc([N+](=O)[O-])cc1)c1ccc(N2CCOCC2)cc1,.,19.0,.,.,-35.9,21.8,.,.,.,.,.
Cc1ccc(NC(=S)NCc2ccc3c(c2)cc(C)n3C)c(C)c1,4.9,-7.2,.,.,7.1,-12.9,.,.,.,.,.
COc1cccc(CNC(=O)c2nnn(-c3ccc(OC(F)(F)F)cc3)c2N)c1,3.5,3.9,2.1,6.8,1.3,5.8,.,.,.,.,.
CC(C)NC[C@@H](O)c1ccc(O)c(O)c1,-4.7,52.5*,2.8,11.1,3.5,63.4,54.1*,51.0*,72.7*,57.4*,53.6*
Cc1cc(C(=O)Cn2nc(C(=O)O)c3ccccc3c2=O)c(C)n1-c1cccc(C(F)(F)F)c1,.,-19.7,.,.,1.7,-19.1,.,.,.,.,.
Cc1cc(/C=N/NC(=O)Cn2c3ccccc3c(=O)c3ccccc32)c(C)n1-c1ccc(Cl)cc1,-2.9,30.8*,3.0,7.2,.,30.2,28.9,32.5,-0.2,-12.4,19.9*
O=C(O)CC1(CC(=O)Nc2ccccc2N2CCOCC2)CCCC1,.,59.1*,.,.,-13.8,23.6,-3.7,-7.6,-4.1,-5.0,-4.8
COc1ccc(S(N)(=O)=O)cc1C(=O)NCCCN1CCN(c2ccccc2OC)CC1,-1.5,76.3*,1.6,7.8,.,13.3,-7.2,3.5,-16.9,-6.4,-1.2
CC(=O)Cc1nsc(NC(=O)c2cn(-c3ccccc3)nc2-c2ccc(Br)cc2)n1,4.2,15.5,4.6,22.6,12.8,-5.9,.,.,.,.,.
O=S(=O)(Nc1nc2ccccc2nc1Nc1cccc(S(=O)(=O)N2CCCCC2)c1)c1ccccc1,-5.1,37.9*,-2.0,17.6,-6.2,33.0,74.2*,67.6*,65.1*,44.3*,58.3*
Cc1ccc2sc(N(CCCN(C)C)C(=O)c3ccc(Br)s3)nc2c1C,16.8,52.2*,.,.,-15.0,29.0,69.3*,77.7*,84.0*,62.4*,64.7*
O=C(Nc1ccccc1C(=O)N1CCCC1)c1ccc(Cl)c([N+](=O)[O-])c1,-11.8,27.5*,.,.,-10.4,34.8,3.0,6.9,4.5,-3.1,10.1*
O=C(CSc1nnnn1-c1cccc2ccccc12)NC(C(=O)O)(c1ccccc1)c1ccccc1,-4.0,-2.8,.,.,15.4,3.1,.,.,.,.,.
COC(=O)c1sccc1NS(=O)(=O)c1ccc(OC)cc1,4.0,31.2*,-0.1,2.3,1.6,-34.8,-4.7,-8.1,-8.1,-9.0,5.0
CSc1ncccc1C(=O)Nc1ccc2nc(C)sc2c1,.,105.1*,.,.,-2.6,20.3,-4.8,0.0,-2.4,1.2,-4.7
COc1ccc(-c2csc(N3CCN(c4cc(C)nc5ccccc45)CC3)n2)cc1OC,7.6,31.7*,.,.,-3.2,-1.2,40.4*,39.1,16.0,32.7*,29.2*
SMILES,NPY Y1 blocker,NPY-Y2 PAM-ag,NPY Y2 blocker,Measles CPE,Rad51 HR inh,NPY1 pot ag,NPY-Y2 pot conf,NPY-Y1 counter,NPY-Y1 agonist 2,CNGC inh,Y2 agonist ctr
COc1cc(C)nc(N2CCCC(C(=O)Nc3cccc(Cl)c3Cl)C2)n1 (centres undefined),5.2,-38.0,0.2,6.5,2.6,-17.4,.,.,.,.,.
Cc1cccc(C)c1Nc1c(-c2ccc(N3CCOCC3)cc2)nc2ncccn12,-4.3,43.0*,-5.3,6.2,.,35.5,91.0*,110.8*,96.0*,82.6*,97.4*
Cc1ccc2nc(-c3cccnc3)c(NC3CCCCC3)n2c1,-0.8,12.6,0.7,3.7,0.7,-4.1,.,.,.,.,.
O=C(CN1C(=O)C2CC=CCC2C1=O)Nc1nnc(SCc2c(Cl)cccc2Cl)s1 (centres undefined),2.9,5.9,4.8,7.1,-1.4,-0.6,.,.,.,.,.
Cc1sc2cc3c(c(C(=O)c4ccccc4)[n+]2c1C)-c1cccc2cccc-3c12,1.2,30.6*,6.1,9.3,.,15.6,20.3,10.7,8.2,8.7,16.5*
Cc1ccc(NC(=O)Nc2cccc([N+](=O)[O-])c2)cc1F,-3.3,31.6*,-2.8,36.8,4.3,30.7,20.8,24.4,14.7,18.1,17.1*
Cc1cccc(C)c1NC(=O)COC(=O)c1ccc([N+](=O)[O-])o1,0.7,8.0,.,.,7.5,1.0,.,.,.,.,.
COc1ccc(C2=NN(C(=O)CSc3nc4ccccc4s3)C(c3ccc(OC)cc3)C2)cc1 (centres undefined),-0.3,1.1,3.8,6.6,.,-23.3,.,.,.,.,.
CCc1ccc(C(=O)NN(C(=O)c2ccc(CC)cc2)C(C)(C)C)cc1,-6.4,34.9*,2.5,11.6,1.7,36.8,43.6*,61.0*,57.6*,46.9*,33.6*
